Screening results (PubChem)
Only some compounds are listed: those with a hit (about 2.6% of all), similar ones and a draw of the others.
MITF act – activators of MITF-driven TRPM1 promoter reporter, primary screen, cell-based, SK-MEL-5, luciferase, single point; SK-MEL-5 TRPM1-promoter luciferase, 24 h; % of positive control, neutral wells = 0; activation, % at 12.5 µM; 0.75% of 300,000 active; AID 588334, 2011;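 active = mean activation of at least 80% with every replicate also reaching 80%; inconclusive = mean reaches 80% but some replicate falls short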;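 also: 0% = neutral control wells and 100% = parthenolide positive control wells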
esBAF inh – Bmi1 luciferase reporter increase in mESCs, primary screen, esBAF inhibitor project, mouse ES cells, Bmi1 luciferase knock-in, single point | reporter increase, % at 12.5 µM | 24 h; 100% = twice the neutral-well signal | 2% of 350,000 active; in the data active = activation above about 40%; inconclusive = no clear call, values can overlap the other calls;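 also: 0% = median of the plate's neutral control wells and 100% = double that signal; a rise in the Bmi1 reporter signal indicates esBAF inhibition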
Wnt act – Wnt/beta-catenin pathway activators, primary screen, cell-based, plate reader, single point; Wnt/beta-catenin reporter cell assay, activator; 1.2% of 300,000 active; activation, % at 9.35 µM; in the data active = activation above about 30%, passing the limit was not always enough; inconclusive = no clear call, values can overlap the other calls;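 also: 0% = neutral control wells and 100% = positive control wells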
XiGFP reactiv – activators of inactive X chromosome reactivation, primary screen, imaging, XiGFP fibroblasts, GFP high-content imaging, set 2; XiGFP mouse fibroblasts, % GFP-positive cells imaging, 3 d; cells co-treated with 5-aza-dC sensitizer; scaled so ellipticine positive control = 100%; activation, % at 7.58 µM; 0.055% of 360,000 active; AID 743238, 2013;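 active = mean normalized replicate activation at least 10% and every replicate at or above 10%; inconclusive = only one of the two criteria met; inactive = mean below 10% and not all replicates reach 10%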;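 also: 0% = median of on-plate neutral control wells and 100% = ellipticine 6 µM median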
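Assay system: SV40-immortalized XiGFP fibroblast cells, line 68-5-11; buffer or medium: DMEM plus 5-aza-dC sensitizer; compound: one concentration, pinned; timing: compounds 3 days, fix/stain 15 min at room temperature; benchmarks: positive control ellipticine, 6 µM final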
Vif imaging – HIV Vif self-association inhibitors, primary screen, imaging, HEK293T, single point. HEK293T cells, Vif self-association by quenched fluorescence, 24 h. inhibition, % at 7.49 µM. 0.35% of 340,000 active; in the data active = inhibition above about 50%, passing the limit was not always enough; inconclusive = no clear call, values can overlap the other calls; inactive = below about 31%
Ring1 derepress – Ring1 mRNA increase in mouse ESCs, confirmation, esBAF inhibitor project, cell-based, mouse ESC, RT-qPCR, cherry-pick; 550 tested, under 10 active; mouse ESC E14, Ring1 mRNA RT-qPCR fold change; fold change at 33 µM; shares compounds with esBAF inh;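 active = Ring1 gene expression raised more than 2-fold over untreated cells in both replicates at either tested dose; inconclusive = only one replicate above 2-fold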;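 also: Ring1 transcript normalised to actin housekeeping signal by TaqMan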
esBAF Fgf4 qPCR – Fgf4 mRNA decrease in mouse ESCs, confirmation, esBAF inhibitor project, cell-based, mouse ESC, RT-qPCR, cherry-pick; shares compounds with esBAF inh; mouse ESC E14, Fgf4 mRNA qPCR fold change; active compounds read low; Fgf4 expression fold change at 33 µM; 4% of 550 active; AID 743177, 2013;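 active = Fgf4 expression under 0.8 fold of control in both repeat measurements at one or both tested doses; inconclusive = under 0.8 fold in just a single repeat measurement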;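 also: Fgf4 transcript normalised to actin in duplex TaqMan qPCR; cells exposed to compound for 24 h before lysis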
Bmi1 derepress – esBAF inhibition via Bmi1 de-repression, confirmation, cell-based, RT-qPCR, mouse ESC, single point, cherry-pick; shares compounds with esBAF inh; mouse ESE14 ES cells, Bmi1 mRNA qPCR fold; active compounds read high; fold change at 33 µM; 550 tested, under 10 active; AID 743180, 2013;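 active = Bmi1 expression fold change above 6 at either tested concentration, seen in replicate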;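 also: higher fold means more Bmi1 de-repression and stronger esBAF inhibition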
A549 tox SP – A549 cell cytotoxicity, cytotoxicity control, plate reader, single point, cherry-pick | shares compounds with esBAF inh | cell viability change % (negative = cytotoxic), % at 25 µM, hits read low | 550 tested, under 10 active | AID 743188, 2013; call rule not given here
HepG2 cytotox SP – HepG2 cell cytotoxicity, cytotoxicity control, plate reader, single point, cherry-pick | shares compounds with esBAF inh | active compounds read low | activity change, negative = inhibition, % at 25 µM | 4% of 550 active | AID 743189, 2013; in the data active = activity change below about -50%
HEK293 cytotox SP – HEK293 cell cytotoxicity, cytotoxicity control, plate reader, single point, cherry-pick; shares compounds with esBAF inh; activity change, negative = inhibition, % at 25 µM, hits read low; 3% of 550 active; in the data active = activity change below about -38%, passing the limit was not always enough
* hit, by the source's call; ? = inconclusive; · = no result shown.

SMILES	MITF act	esBAF inh	Wnt act	XiGFP reactiv	Vif imaging	others
COc1cc(CC2C(=O)N(C)C(=O)N(C)C2=O)ccc1OCc1ccccc1	43	46*	28	·	1
CCCC#Cc1ccc([C@H]2[C@H]3CN(C(=O)Cc4ccccn4)CCCCN3[C@H]2CO)cc1	·	·	·	0	·
O=C1c2ccccc2-c2cccc3cccc1c23	36	?	16	0	-7
O=C(O)[C@H]1[C@H](CO)[C@H]2Cn3c(ccc(-c4ccncc4)c3=O)[C@@H]1N2C(=O)C1CC1	·	-7	·	0	·
CC(C)NC(=O)N1C[C@@H]2N[C@H](C1)C2c1ccc(Br)cc1 (some centres not stated)	·	·	·	0	·
CN1CCN(Cc2ccc3ccccc3c2)CC1	·	2	1	0	0
COc1ccc2c(c1)/C(=C/c1cnc[nH]1)C(=O)N2	-34	52*	13	0	-1
COc1ccc(-c2ccc3n2Cc2cnnn2-c2ccccc2-3)cc1	20	82*	3	0	·	Ring1 derepress=0.95;esBAF Fgf4 qPCR=1;Bmi1 derepress=1.8;A549 tox SP=-4;HepG2 cytotox SP=-36;HEK293 cytotox SP=-13
c1ccc(CCc2ccc3n2Cc2cnnn2-c2ccccc2-3)cc1	3	-8	-8	0	·
CN1C(=O)C(=Cc2ccc(N3CCCCCC3)o2)C(=O)N(C)C1=S	·	41*	-2	·	28
CS(=O)(=O)N1CC2NC(C1)C2c1ccc(Br)cc1 (configuration not stated)	·	·	·	0	·
CC(C)(C)C(=O)c1cn(CC(=O)NCc2ccco2)c2ccccc12	85*	·	-1	0	3
CN1[C@@H]2CN(CC(F)(F)F)C[C@H]1C2c1ccc(Br)cc1 (some centres not stated)	·	·	·	0	·
O=C1OCCC1C(=O)c1ccccc1 (configuration not stated)	·	·	0	0	19
c1ccc(Nc2ccc3ccccc3c2)cc1	95*	74*	0	·	0	Ring1 derepress=1.1;esBAF Fgf4 qPCR=?;Bmi1 derepress=1.5;A549 tox SP=-1;HepG2 cytotox SP=-6;HEK293 cytotox SP=-7
CCCC(=O)c1cc(CP(=O)(OCC)OCC)oc1C	·	-8	3	0	50*
Cc1cc(N(CCCl)CCCl)ccc1C=Cc1ccncn1	7	3	2	0	77*
COc1ccc2c(c1)[C@@]13CCC=C[C@H]1[C@@H](C2)NCC3	4	0	-4	0	61*
c1ccc(CN2CCc3nc4ccccc4cc3C2)cc1	·	53*	19	0	-11
COC(=O)[C@@H]1[C@@H](CO)[C@@H]2Cn3c(ccc(C4=CCCC4)c3=O)[C@H]1N2CC1CCCC1	·	·	·	0	·
O=C1CN=C(c2ccccc2)c2cc([N+](=O)[O-])ccc2N1	5	-2	2	·	-3
O=c1[nH]cnc2nc(-c3ccc(N(CCCl)CCCl)cc3)[nH]c12	61	74*	10	0	21	Ring1 derepress=1.1;esBAF Fgf4 qPCR=0.89;Bmi1 derepress=2.4;A549 tox SP=-54*;HepG2 cytotox SP=8;HEK293 cytotox SP=-37*
CC(C)NC(=O)N1C[C@@H]2C(c3ccc(Br)cc3)[C@H](C1)N2C (some centres not stated)	·	·	·	0	·
O=C1c2ccccc2-c2cc3ccccc3cc21	33	·	46*	0	-5
CN1[C@@H]2CN(S(C)(=O)=O)C[C@H]1C2c1ccccc1 (some centres not stated)	·	·	·	0	·
Cc1cccc(S(=O)(=O)N2[C@@H]3Cn4c(ccc(-c5ccc(F)cc5)c4=O)[C@H]2[C@@H](C(=O)O)[C@@H]3CO)c1	·	1	·	0	·
COc1ccc(O)c2c(=O)c3c(OC)cc4c(c3oc12)C1C=COC1O4 (configuration not stated)	-20	-20	-1	·	73*
O=C(c1ccccc1)C1NC1c1ccccc1 (configuration not stated)	18	49*	-4	0	11
O=C(Cn1cc(C(=O)c2ccccc2F)c2ccccc21)NCc1ccco1	-11	8	·	·	-1
